Laboratory results: ChEMBL document CHEMBL2429794, “Tuning the antibacterial activity of amphiphilic neamine derivatives and comparison to paromamine homologues” (J Med Chem, 2013)
Values after ≈ are worked out from the molar mass of the structure shown.

What was measured:
[1] = system: Pseudomonas aeruginosa; assay: Antibacterial activity against Pseudomonas aeruginosa PA22 (PT629) expressing MexXY after 24 hrs by geometric microdilution method; assay type: functional
[2] = system: Staphylococcus aureus; assay: Antibacterial activity against vancomycin-resistant Staphylococcus aureus VRS2 after 24 hrs by geometric microdilution method; assay type: functional; conditions: VRS2, 24 h
How it was run: (§1)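 Broth cultures were incubated in plates at 37 °C, and growth was read as absorbance at 650 nm after 1, 4, 7 and 24 h. Ampicillin (16 mg/L) was the positive control and DMSO the negative control. Each MIC (μg/mL) is the average of at least three determinations.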

[3] = system: Staphylococcus aureus; assay: Antibacterial activity against Staphylococcus aureus expressing aminoglycoside-6'-N-acetyltransferase/2''-O-phosphoryltransferase after 24 hrs by geometric microdilution method; assay type: functional; how it was run: as §1
[4] = system: Pseudomonas aeruginosa; assay: Antibacterial activity against Pseudomonas aeruginosa ATCC 27853 after 24 hrs by geometric microdilution method; assay type: functional; conditions: ATCC 27853, 24 h
[5] = system: Escherichia coli; assay: microbe, parasite or virus in culture; conditions: ATCC 25922, 24 h
[6] = system: Staphylococcus aureus; assay: microbe, parasite or virus in culture; conditions: ATCC 25923, 24 h
[7] = Ratio of cytotoxicity against murine J774 cells to antibacterial activity against vancomycin-resistant Staphylococcus aureus VRS2; assay type: toxicity, cell-based; conditions: mouse
[8] = system: Escherichia coli; assay: Antibacterial activity against Escherichia coli L58058.1 expressing ANT2''-1A after 24 hrs by geometric microdilution method; assay type: functional; conditions: L58058.1, 24 h
[9] = system: Staphylococcus aureus; assay: Antibacterial activity against 14- and 15-membered macrolide-resistant Staphylococcus aureus expressing MsrA efflux pump after 24 hrs by geometric microdilution method; assay type: functional; how it was run: as §1
[10] = system: Pseudomonas aeruginosa; assay: Antibacterial activity against Pseudomonas aeruginosa F03 expressing AAC6'-2A after 24 hrs by geometric microdilution method; assay type: functional; conditions: F03, 24 h
[11] = Cytotoxicity against murine J774 cells assessed as cell viability at 10 uM after 24 hrs by MTT assay relative to control; assay type: cell-based; conditions: mouse, read-out: Activity
How it was run: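 Murine J774 macrophages were exposed for 24 h to compounds at 10 μM, then incubated 1 h with 0.2 mg/mL MTT. Viability was read from mitochondrial reduction of MTT to purple formazan, expressed as percent viability, and averaged over three experiments.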

[12] = Ratio of cytotoxicity against murine J774 cells to antibacterial activity against healthcare-acquired methicillin-resistant Staphylococcus aureus ATCC 33592; assay type: toxicity, cell-based; conditions: mouse
[13] = system: Staphylococcus aureus; assay: Antibacterial activity against Staphylococcus aureus expressing aminoglycoside-3'-O-phosphoryltransferase after 24 hrs by geometric microdilution method; assay type: functional; how it was run: as §1
[14] = system: Staphylococcus aureus; assay: Antibacterial activity against Staphylococcus aureus expressing aminoglycoside-[…] after 24 hrs by geometric microdilution method; assay type: functional; how it was run: as §1
[15] = system: Staphylococcus aureus; assay: Antibacterial activity against healthcare-acquired methicillin-resistant Staphylococcus aureus ATCC 33592 after 24 hrs by geometric microdilution method; assay type: functional; conditions: ATCC 33592, 24 h; how it was run: as §1
[16] = system: Staphylococcus aureus; assay: Antibacterial activity against fluoroquinolone-resistant Staphylococcus aureus 1199B expressing NorA efflux pump after 24 hrs by geometric microdilution method; assay type: functional; how it was run: as §1
[17] = system: Escherichia coli; assay: Antibacterial activity against Escherichia coli PAZ505H8101 expressing AAC6'-1B after 24 hrs by geometric microdilution method; assay type: functional; conditions: PAZ505H8101, 24 h
[18] = system: Klebsiella pneumoniae; assay: Antibacterial activity against Klebsiella pneumoniae ATCC 700603 after 24 hrs by geometric microdilution method; assay type: functional; conditions: ATCC 700603, 24 h
[19] = system: Acinetobacter lwoffii; assay: Antibacterial activity against Acinetobacter lwoffii ATCC 17925 after 24 hrs by geometric microdilution method; assay type: functional; conditions: ATCC 17925, 24 h
[20] = system: Acinetobacter lwoffii; assay: Antibacterial activity against Acinetobacter lwoffii AI.88-483 expressing APH3'-6A after 24 hrs by geometric microdilution method; assay type: functional; conditions: AI.88-483, 24 h
[21] = Ratio of cytotoxicity against murine J774 cells to antibacterial activity against Pseudomonas aeruginosa PA22 (PT629) expressing MexXY; assay type: toxicity, cell-based; conditions: mouse
[22] = Ratio of cytotoxicity against murine J774 cells to antibacterial activity against Pseudomonas aeruginosa ATCC 27853; assay type: toxicity, cell-based; conditions: mouse
[23] = Ratio of cytotoxicity against murine J774 cells to antibacterial activity against Pseudomonas aeruginosa F03 expressing AAC6'-2A; assay type: toxicity, cell-based; conditions: mouse

Compound	MIC [1] [µg/mL]	MIC [2] [µg/mL]	MIC [3] [µg/mL]	MIC [4] [µg/mL]	MIC [5] [µg/mL]	MIC [6] [µg/mL]	selectivity ratio [7]	MIC [8] [µg/mL]	MIC [9] [µg/mL]	MIC [10] [µg/mL]	viability at 24 h, 10 µM [11] [%]	MIC [13] [µg/mL]	MIC [14] [µg/mL]	MIC [15] [µg/mL]	MIC [16] [µg/mL]	MIC [17] [µg/mL]	MIC [18] [µg/mL]	MIC [19] [µg/mL]	MIC [20] [µg/mL]	other results
NC[C@H]1O[C@H](O[C@H]2[C@H](O)[C@@H](OCCCc3ccc4ccccc4c3)[C@H](N)C[C@@H]2N)[C@H](N)[C@@H](OCCCc2ccc3ccccc3c2)[C@@H]1O	16 (≈ 24.3 µM)	1 (≈ 1.52 µM)	2 (≈ 3.04 µM)	4 (≈ 6.07 µM)	16 (≈ 24.3 µM)	2 (≈ 3.04 µM)	11	16 (≈ 24.3 µM)	0.5 (≈ 0.759 µM)	16 (≈ 24.3 µM)	90	1 (≈ 1.52 µM)	1 (≈ 1.52 µM)	2 (≈ 3.04 µM)	2 (≈ 3.04 µM)	8 (≈ 12.1 µM)	–	–	–	selectivity ratio [12]: 5.5
NC[C@@H]1O[C@H](O[C@H]2[C@@H](O)[C@H](O[C@@H]3[C@@H](O)[C@H](N)C[C@H](N)[C@H]3O[C@H]3O[C@H](CN)[C@@H](O)[C@H](O)[C@H]3N)O[C@@H]2CO)[C@H](N)[C@@H](O)[C@@H]1O [FRAMYCETIN]	32 (≈ 52.1 µM)	128 (≈ 208 µM)	1 (≈ 1.63 µM)	64 (≈ 104 µM)	2 (≈ 3.25 µM)	2 (≈ 3.25 µM)	–	1 (≈ 1.63 µM)	2 (≈ 3.25 µM)	128 (≈ 208 µM)	–	> 128	32 (≈ 52.1 µM)	> 128	1 (≈ 1.63 µM)	4 (≈ 6.51 µM)	16 (≈ 26 µM)	0.5 (≈ 0.813 µM)	> 128	–
NC[C@H]1O[C@H](O[C@H]2[C@H](O)[C@@H](OCc3ccc4ccccc4c3)[C@H](N)C[C@@H]2N)[C@H](N)[C@@H](OCc2ccc3ccccc3c2)[C@@H]1O	> 128	16 (≈ 26.5 µM)	8 (≈ 13.3 µM)	128 (≈ 212 µM)	64 (≈ 106 µM)	8 (≈ 13.3 µM)	–	64 (≈ 106 µM)	8 (≈ 13.3 µM)	128 (≈ 212 µM)	–	4 (≈ 6.64 µM)	8 (≈ 13.3 µM)	16 (≈ 26.5 µM)	8 (≈ 13.3 µM)	64 (≈ 106 µM)	≥ 128	64 (≈ 106 µM)	> 128	–
NC[C@H]1O[C@H](O[C@H]2[C@H](O)[C@@H](OCCCCCCc3ccc4ccccc4c3)[C@H](N)C[C@@H]2N)[C@H](N)[C@@H](OCCCCCCc2ccc3ccccc3c2)[C@@H]1O	64 (≈ 86.1 µM)	> 128	128 (≈ 172 µM)	32 (≈ 43.1 µM)	128 (≈ 172 µM)	64 (≈ 86.1 µM)	–	128 (≈ 172 µM)	–	64 (≈ 86.1 µM)	< 50	64 (≈ 86.1 µM)	> 128	> 128	> 128	64 (≈ 86.1 µM)	–	–	–	–
CCCCCCCCCO[C@@H]1[C@@H](N)[C@@H](O[C@H]2[C@H](O)[C@@H](OCCCCCCCCC)[C@H](N)C[C@@H]2N)O[C@H](CN)[C@H]1O	4 (≈ 6.96 µM)	2 (≈ 3.48 µM)	4 (≈ 6.96 µM)	4 (≈ 6.96 µM)	4 (≈ 6.96 µM)	2 (≈ 3.48 µM)	> 5	4 (≈ 6.96 µM)	4 (≈ 6.96 µM)	4 (≈ 6.96 µM)	75	2 (≈ 3.48 µM)	4 (≈ 6.96 µM)	4 (≈ 6.96 µM)	8 (≈ 13.9 µM)	2 (≈ 3.48 µM)	–	–	–	selectivity ratio [21]: 2.5; selectivity ratio [22]: 2.5; selectivity ratio [23]: 2.5
